Test results reported in ChEMBL document CHEMBL3098102, “1,2,3-Triazole-derived naphthalimides as a novel type of potential antimicrobial agents: synthesis, antimicrobial activity, interaction with calf thymus DNA and human serum albumin” (Bioorg Med Chem Lett, 2014).
Converted amounts (≈) assume the structure as drawn.

Assays:
Assay type in all cases: functional
Saccharomyces cerevisiae = experiment: Antimicrobial activity against Saccharomyces cerevisiae by two-fold serial dilution method
Method in brief: (§1)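 MIC read by broth microdilution in microdilution plates.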

Micrococcus luteus = experiment: Antimicrobial activity against Micrococcus luteus ATCC 4698 after 24 hrs by two-fold serial dilution method; conditions: ATCC 4698, 24 h
Bacillus subtilis = experiment: Antimicrobial activity against Bacillus subtilis after 24 hrs by two-fold serial dilution method; method in brief: as §1
Candida albicans = experiment: Antimicrobial activity against Candida albicans after 24 hrs by two-fold serial dilution method; method in brief: as §1
Aspergillus flavus = experiment: Antimicrobial activity against Aspergillus flavus after 24 hrs by two-fold serial dilution method; method in brief: as §1
Pseudomonas aeruginosa = experiment: Antimicrobial activity against Pseudomonas aeruginosa after 24 hrs by two-fold serial dilution method; method in brief: as §1
Staphylococcus aureus [1] = experiment: Antimicrobial activity against Staphylococcus aureus ATCC 25923 after 24 hrs by two-fold serial dilution method; conditions: ATCC 25923, 24 h
Staphylococcus aureus [2] = experiment: Antimicrobial activity against methicillin-resistant Staphylococcus aureus N315 after 24 hrs by two-fold serial dilution method; conditions: N315, 24 h
[3] = Antimicrobial activity against Bacillus proteus after 24 hrs by two-fold serial dilution method; method in brief: as §1
Shigella dysenteriae = experiment: Antimicrobial activity against Shigella dysenteriae after 24 hrs by two-fold serial dilution method
Escherichia coli [4] = experiment: Antimicrobial activity against Escherichia coli DH52 after 24 hrs by two-fold serial dilution method; conditions: DH52, 24 h
Escherichia coli [5] = experiment: Ratio of chloromycin MIC to compound MIC for Escherichia coli DH52 after 24 hrs by two-fold serial dilution method

Row | SMILES | MIC (Saccharomyces cerevisiae) | MIC (Micrococcus luteus) | MIC (Bacillus subtilis) | MIC (Candida albicans) | MIC (Aspergillus flavus) | MIC (Pseudomonas aeruginosa) | MIC (Staphylococcus aureus [1]) | MIC (Staphylococcus aureus [2]) | MIC [3] | MIC (Shigella dysenteriae) | MIC (Escherichia coli [4]) | Ratio (Escherichia coli [5])
1 | O=C1c2cccc3c(Br)ccc(c23)C(=O)N1N(Cc1cn(Cc2ccccc2F)nn1)Cc1cn(Cc2ccccc2F)nn1 | > 512 µg/mL | 256 µg/mL (≈ 382 µM) | > 512 µg/mL | > 512 µg/mL | 64 µg/mL (≈ 95.6 µM) | > 512 µg/mL | > 512 µg/mL | > 512 µg/mL | > 512 µg/mL | > 512 µg/mL | 32 µg/mL (≈ 47.8 µM) | 
2 | CCCCCCn1cc(CN(Cc2cn(CCCCCC)nn2)N2C(=O)c3cccc4c(Br)ccc(c34)C2=O)nn1 | > 512 µg/mL | > 512 µg/mL | > 512 µg/mL | > 512 µg/mL | 64 µg/mL (≈ 103 µM) | 512 µg/mL (≈ 824 µM) | > 512 µg/mL | > 512 µg/mL | > 512 µg/mL | > 512 µg/mL | 512 µg/mL (≈ 824 µM) | 
3 | O=C1c2cccc3c(Br)ccc(c23)C(=O)N1N(Cc1cn(Cc2ccc(Cl)c(Cl)c2)nn1)Cc1cn(Cc2ccc(Cl)c(Cl)c2)nn1 | 64 µg/mL (≈ 83 µM) | > 512 µg/mL | > 512 µg/mL | 256 µg/mL (≈ 332 µM) | > 512 µg/mL | 256 µg/mL (≈ 332 µM) | > 512 µg/mL | > 512 µg/mL | 512 µg/mL (≈ 664 µM) | > 512 µg/mL | 1 µg/mL (≈ 1.3 µM) | 2
4 | CCCCn1cc(CN(Cc2cn(CCCC)nn2)N2C(=O)c3cccc4c(Br)ccc(c34)C2=O)nn1.Cl.Cl | > 512 µg/mL | > 512 µg/mL | 512 µg/mL | > 512 µg/mL | 64 µg/mL | > 512 µg/mL | > 512 µg/mL | > 512 µg/mL | > 512 µg/mL | > 512 µg/mL | > 512 µg/mL | 
5 | O=C1c2cccc3c(Br)ccc(c23)C(=O)N1N(Cc1cn(Cc2cccc(Cl)c2)nn1)Cc1cn(Cc2cccc(Cl)c2)nn1 | 64 µg/mL (≈ 91.1 µM) | > 512 µg/mL | 256 µg/mL (≈ 364 µM) | 64 µg/mL (≈ 91.1 µM) | > 512 µg/mL | 64 µg/mL (≈ 91.1 µM) | 256 µg/mL (≈ 364 µM) | > 512 µg/mL | > 512 µg/mL | > 512 µg/mL | 2 µg/mL (≈ 2.85 µM) | 2
6 | O=C1c2cccc3c(Br)ccc(c23)C(=O)N1N(Cc1cn(Cc2ccc(Cl)cc2)nn1)Cc1cn(Cc2ccc(Cl)cc2)nn1 | > 512 µg/mL | 64 µg/mL (≈ 91.1 µM) | 256 µg/mL (≈ 364 µM) | > 512 µg/mL | > 512 µg/mL | 512 µg/mL (≈ 729 µM) | > 512 µg/mL | > 512 µg/mL | > 512 µg/mL | 256 µg/mL (≈ 364 µM) | 2 µg/mL (≈ 2.85 µM) | 2
7 | O=C1c2cccc3c(Br)ccc(c23)C(=O)N1N(Cc1cn(Cc2ccc(F)cc2)nn1)Cc1cn(Cc2ccc(F)cc2)nn1 | > 512 µg/mL | 512 µg/mL (≈ 765 µM) | > 512 µg/mL | > 512 µg/mL | > 512 µg/mL | > 512 µg/mL | > 512 µg/mL | > 512 µg/mL | > 512 µg/mL | > 512 µg/mL | 32 µg/mL (≈ 47.8 µM) | 
8 | CCCCCCn1cc(CN(Cc2cn(CCCCCC)nn2)N2C(=O)c3cccc4c(Br)ccc(c34)C2=O)nn1.Cl.Cl | > 512 µg/mL | 512 µg/mL | > 512 µg/mL | > 512 µg/mL | 32 µg/mL | 512 µg/mL | > 512 µg/mL | > 512 µg/mL | > 512 µg/mL | > 512 µg/mL | 512 µg/mL | 
9 | O=C1c2cccc3c(Br)ccc(c23)C(=O)N1N(Cc1cn(Cc2cccc(F)c2)nn1)Cc1cn(Cc2cccc(F)c2)nn1 | > 512 µg/mL | 256 µg/mL (≈ 382 µM) | > 512 µg/mL | > 512 µg/mL | 32 µg/mL (≈ 47.8 µM) | > 512 µg/mL | > 512 µg/mL | > 512 µg/mL | > 512 µg/mL | > 512 µg/mL | 16 µg/mL (≈ 23.9 µM) | 
10 | CCCCn1cc(CN(Cc2cn(CCCC)nn2)N2C(=O)c3cccc4c(Br)ccc(c34)C2=O)nn1 | > 512 µg/mL | > 512 µg/mL | > 512 µg/mL | > 512 µg/mL | 64 µg/mL (≈ 113 µM) | > 512 µg/mL | > 512 µg/mL | > 512 µg/mL | > 512 µg/mL | > 512 µg/mL | > 512 µg/mL | 
11 | OC(Cn1cncn1)(Cn1cncn1)c1ccc(F)cc1F [FLUCONAZOLE] | 4 µg/mL (≈ 13.1 µM) |  |  | 2 µg/mL (≈ 6.53 µM) | 256 µg/mL (≈ 836 µM) |  |  |  |  |  |  | 
12 | Cl.Cl.O=C1c2cccc3c(Br)ccc(c23)C(=O)N1N(Cc1cn(Cc2ccccc2F)nn1)Cc1cn(Cc2ccccc2F)nn1 | > 512 µg/mL | 256 µg/mL | > 512 µg/mL | > 512 µg/mL | 64 µg/mL | > 512 µg/mL | > 512 µg/mL | > 512 µg/mL | > 512 µg/mL | > 512 µg/mL | 16 µg/mL | 
13 | CCn1cc(C(=O)O)c(=O)c2cc(F)c(N3CCNCC3)cc21 [NORFLOXACIN] |  | 1 µg/mL (≈ 3.13 µM) | 2 µg/mL (≈ 6.26 µM) |  |  | 1 µg/mL (≈ 3.13 µM) | 4 µg/mL (≈ 12.5 µM) | 1 µg/mL (≈ 3.13 µM) | 2 µg/mL (≈ 6.26 µM) | 2 µg/mL (≈ 6.26 µM) | 2 µg/mL (≈ 6.26 µM) | 
14 | O=C(N[C@H](CO)[C@H](O)c1ccc([N+](=O)[O-])cc1)C(Cl)Cl [CHLORAMPHENICOL] |  |  | 32 µg/mL (≈ 99 µM) |  |  | 4 µg/mL (≈ 12.4 µM) |  |  | 32 µg/mL (≈ 99 µM) | 32 µg/mL (≈ 99 µM) |  | 
15 | O=C1c2cccc3c(Br)ccc(c23)C(=O)N1N(Cc1cn(Cc2ccc([N+](=O)[O-])cc2)nn1)Cc1cn(Cc2ccc([N+](=O)[O-])cc2)nn1 | > 512 µg/mL | 512 µg/mL (≈ 708 µM) | 256 µg/mL (≈ 354 µM) | > 512 µg/mL | > 512 µg/mL | > 512 µg/mL | > 512 µg/mL | > 512 µg/mL | > 512 µg/mL | > 512 µg/mL | 256 µg/mL (≈ 354 µM) | 
16 | Cl.Cl.O=C1c2cccc3c(Br)ccc(c23)C(=O)N1N(Cc1cn(Cc2cccc(F)c2)nn1)Cc1cn(Cc2cccc(F)c2)nn1 | > 512 µg/mL | 256 µg/mL | > 512 µg/mL | > 512 µg/mL | 32 µg/mL | > 512 µg/mL | > 512 µg/mL | > 512 µg/mL | > 512 µg/mL | > 512 µg/mL | 16 µg/mL | 
17 | Cl.Cl.O=C1c2cccc3c(Br)ccc(c23)C(=O)N1N(Cc1cn(Cc2ccc(F)cc2F)nn1)Cc1cn(Cc2ccc(F)cc2F)nn1 | > 512 µg/mL | 512 µg/mL | 128 µg/mL | 512 µg/mL | > 512 µg/mL | > 512 µg/mL | > 512 µg/mL | > 512 µg/mL | > 512 µg/mL | > 512 µg/mL | 32 µg/mL | 
18 | Cl.Cl.O=C1c2cccc3c(Br)ccc(c23)C(=O)N1N(Cc1cn(Cc2ccc(F)cc2)nn1)Cc1cn(Cc2ccc(F)cc2)nn1 | > 512 µg/mL | 512 µg/mL | > 512 µg/mL | > 512 µg/mL | 512 µg/mL | > 512 µg/mL | > 512 µg/mL | > 512 µg/mL | 512 µg/mL | > 512 µg/mL | 32 µg/mL | 
19 | O=C1c2cccc3c(Br)ccc(c23)C(=O)N1N(Cc1cn(Cc2ccc(F)cc2F)nn1)Cc1cn(Cc2ccc(F)cc2F)nn1 | > 512 µg/mL | 512 µg/mL (≈ 726 µM) | 256 µg/mL (≈ 363 µM) | > 512 µg/mL | > 512 µg/mL | > 512 µg/mL | > 512 µg/mL | > 512 µg/mL | > 512 µg/mL | > 512 µg/mL | 64 µg/mL (≈ 90.7 µM) | 
